Assay results gathered from unrelated publications.
rep main protease: Replicase polyprotein 1ab, main protease (rep, Severe acute respiratory syndrome coronavirus 2, UniProt P0DTD1)

`Cn1cc2c(n1)c(=O)n(Cc1ccc(F)cc1)c1nn(Cc3ccccc3)c(=O)n21` has an inhibition of 14.9% (rep main protease; enzyme activity, inhibitor; 20 µM).
With `CS(=O)(=O)CCNCc1ccc(-c2ccc3ncnc(Nc4ccc(OCc5cccc(F)c5)c(Cl)c4)c3c2)o1` the activity vs control was 100% (rep main protease; enzyme activity, inhibitor, FRET; 100 µM).
`C=C1CC[C@@H]2[C@](C)(CO)[C@H](O)CC[C@@]2(C)[C@@H]1C/C=C1/C(=O)OC[C@H]1O` has a remaining activity of 96% (rep main protease; enzyme activity, inhibitor; 20 µM).
With `CCN(C[C@H]1O[C@@H](n2cnc3c(N)ncnc32)[C@H](O)[C@@H]1O)S(=O)(=O)c1ccc(OC)c(C#N)c1` the remaining activity was 0.1% (Replicase polyprotein 1ab, methyltransferase (rep, Severe acute respiratory syndrome coronavirus 2, UniProt P0DTD1); enzyme activity, inhibitor; 5 µM).
The ΔTm of `Cc1ccc2nc(Cl)c(C=Nc3cc(Br)ccn3)cc2c1` is reported as 8 to 12 °C (rep main protease; thermal stability; 100 µM).
`CC(C)[C@H](NC(=O)OC(C)(C)C)C(=O)N1C[C@@H]2CCC[C@@H]2[C@H]1C(=O)N[C@H](C=O)C[C@@H]1CCNC1=O` has a ΔTm of 11 °C (rep main protease; thermal stability; 40 µM).
For `O=C(Nc1ccccc1)Nn1cnnc1`, the inhibition was -7.8% (rep main protease; enzyme activity, inhibitor; 20 µM).
With `Clc1nc2ccccc2cc1/C=N\c1ccc(Br)nc1` the ΔTm was 8 to 12 °C (rep main protease; thermal stability; 100 µM).
With `CC(C)(C)NC(=O)[C@@H]1CN(Cc2cccnc2)CCN1C[C@@H](O)C[C@@H](Cc1ccccc1)C(=O)N[C@H]1c2ccccc2C[C@H]1O` the activity vs control was 100% (rep main protease; enzyme activity, inhibitor, FRET; 100 µM).
`CC(C)C[C@H](NC(=O)OCc1ccccc1)C(=O)N[C@@H](CC(C)C)C(=O)N[C@@H](CC1CCNC1=O)C(=O)C(=O)NC1CC1` (stereo partly shown) has a kinact/KI of 90500 M⁻¹ s⁻¹ (rep main protease; enzyme activity, inhibitor).
